From ChEMBL document CHEMBL2331322, “Synthesis and antimicrobial activity of some new benzo and naphthonitrile derivatives” (2013)
Values after ≈ are worked out from the molar mass of the structure shown.

Experiments:
Type in all cases: functional
Botrytis fabae [1] = assay: Antimicrobial activity against Botrytis fabae after 48 hrs by microdilution susceptibility test
Outline: (§1)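 MIC was determined by broth microdilution, using Müller–Hinton broth for bacteria and Sabouraud liquid medium for fungi. Stocks were made in DMF and serially diluted twofold. Wells were inoculated at 10⁶ CFU/mL and plates incubated at 36 °C for 24–48 h, with controls included. Only compounds giving agar-diffusion zones >14 mm were tested.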

Escherichia coli [2] = assay: Antimicrobial activity against Escherichia coli after 24 hrs by microdilution susceptibility test; outline: as §1
Escherichia coli [3] = assay: Antimicrobial activity against Escherichia coli at 1 mg/mL after 24 hrs by agar disc diffusion method; settings: read-out: DIZ
Outline: (§2)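 Sterile 5 mm filter paper disks were impregnated with test solution in DMF (1 mg/mL) and placed on agar plates seeded with the test organism, in triplicate. Bacteria were incubated at 37 °C for 24 h and fungi for […] (so in the source). The read-out was the average inhibition zone diameter around the disks, in mm.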

Botrytis fabae [4] = assay: Antimicrobial activity against Botrytis fabae at 1 mg/mL […] by agar disc diffusion method; settings: read-out: DIZ
Bacillus thuringiensis [5] = assay: Antimicrobial activity against Bacillus thuringiensis at 1 mg/mL after 24 hrs by agar disc diffusion method; settings: read-out: DIZ; outline: as §2
Bacillus subtilis [6] = assay: Antimicrobial activity against Bacillus subtilis at 1 mg/mL after 24 hrs by agar disc diffusion method; settings: read-out: DIZ; outline: as §2
Pseudomonas aeruginosa [7] = assay: Antimicrobial activity against Pseudomonas aeruginosa at 1 mg/mL after 24 hrs by agar disc diffusion method; settings: read-out: DIZ; outline: as §2
Bacillus thuringiensis [8] = assay: Antimicrobial activity against Bacillus thuringiensis after 24 hrs by microdilution susceptibility test; outline: as §1
Fusarium oxysporum [9] = assay: Antimicrobial activity against Fusarium oxysporum at 1 mg/mL after 48 hrs by agar disc diffusion method; settings: read-out: DIZ; outline: as §2
Bacillus subtilis [10] = assay: Antimicrobial activity against Bacillus subtilis after 24 hrs by microdilution susceptibility test; outline: as §1
Fusarium oxysporum [11] = assay: Antimicrobial activity against Fusarium oxysporum after 48 hrs by microdilution susceptibility test; outline: as §1
Pseudomonas aeruginosa [12] = assay: Antimicrobial activity against Pseudomonas aeruginosa after 24 hrs by microdilution susceptibility test; outline: as §1

Structure (SMILES) | MIC (Botrytis fabae [1]) [µg/mL] | MBC (Escherichia coli [2]) [µg/mL] | MIC (Escherichia coli [2]) [µg/mL] | zone of inhibition at 1000 µg/mL (Escherichia coli [3]) [mm] | zone of inhibition at 1000 µg/mL (Botrytis fabae [4]) [mm] | zone of inhibition at 1000 µg/mL (Bacillus thuringiensis [5]) [mm] | zone of inhibition at 1000 µg/mL (Bacillus subtilis [6]) [mm] | zone of inhibition at 1000 µg/mL (Pseudomonas aeruginosa [7]) [mm] | MIC (Bacillus thuringiensis [8]) [µg/mL] | zone of inhibition at 1000 µg/mL (Fusarium oxysporum [9]) [mm] | MBC (Bacillus subtilis [10]) [µg/mL] | MIC (Bacillus subtilis [10]) [µg/mL] | MIC (Fusarium oxysporum [11]) [µg/mL] | MIC (Pseudomonas aeruginosa [12]) [µg/mL]
N#Cc1ccccc1C(/N=N/c1ccc([N+](=O)[O-])cc1)C(N)=O (stereo not drawn) | 12.5 (≈ 40.4 µM) | 200 (≈ 647 µM) | 25 (≈ 80.8 µM) | 15 | 38 | 35 | 33 | 16 | 12.5 (≈ 40.4 µM) | 35 | 50 (≈ 162 µM) | 6.25 (≈ 20.2 µM) | 12.5 (≈ 40.4 µM) | 25 (≈ 80.8 µM)
N=c1[nH]c2nn(-c3ccccc3)nc2c2ccccc12 | 25 (≈ 95.7 µM) | 200 (≈ 765 µM) | 50 (≈ 191 µM) | 20 | 16 | 37 | 33 | 19 | 25 (≈ 95.7 µM) | 20 | 200 (≈ 765 µM) | 50 (≈ 191 µM) | 25 (≈ 95.7 µM) | 50 (≈ 191 µM)
